Source: PubChem BioAssay
Only some compounds are listed: those with a hit (about 3.5% of all), similar ones and a draw of the others.
MrgX1 allo act: positive allosteric modulators of MrgX1, primary screen, HEK293 cells, Fluo-4 calcium flux; Mas-related G-protein coupled receptor member X1 (Homo sapiens), Q96LB2; FDSS; hits give high values; B-score at 10 µM; 310,000 tested, 0.63% active; AID 588675, 2011;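 active means plate-corrected calcium response at least 3 library SD above typical, normal starting fluorescence, not activating the receptor alone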;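 further: compound read alongside a low EC10 to EC30 dose of BAM8-22 agonist; peak minus trough fluorescence over baseline measured at the second addition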
Target sequence (Q96LB2 whole entry, looked up): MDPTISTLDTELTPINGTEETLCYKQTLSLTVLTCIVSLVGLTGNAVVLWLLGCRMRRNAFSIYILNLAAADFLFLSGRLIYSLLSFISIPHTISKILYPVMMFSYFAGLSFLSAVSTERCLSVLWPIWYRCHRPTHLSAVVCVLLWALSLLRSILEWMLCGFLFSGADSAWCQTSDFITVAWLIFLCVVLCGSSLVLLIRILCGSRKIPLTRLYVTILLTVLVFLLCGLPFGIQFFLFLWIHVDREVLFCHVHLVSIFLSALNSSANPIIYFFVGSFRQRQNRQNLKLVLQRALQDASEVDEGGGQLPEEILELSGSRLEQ
RGS4 act: RGS4 potentiators or activators, primary screen, cell-based, HEK293 M3R inducible RGS4, calcium flux; B-score at 10 µM; carbachol calcium flux Fluo4; hits give low values; 310,000 tested, 0.92% active;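 active means B-score of the integrated calcium signal more than 4 SD below the library mean, with starting fluorescence not abnormally high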;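 further: negative B-score means reduced calcium response which marks RGS4 activation or potentiation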
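System – HEK293 FlpIn-TREx cells, stable M3R, doxycycline-inducible RGS4 · Reagent – ECmax carbachol challenge · Times – compound preincubation 20 min at room temperature before agonist · Technique – Fluo4 fluorescence kinetic imaging of calcium · Measure – B score of integrated Fluo4 ratio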
MrgX1 ag: agonists of human MrgX1 receptor, primary screen, HEK293 cells, Fluo-4 calcium flux | Mas-related G-protein coupled receptor member X1 (Homo sapiens), Q96LB2 | B-score at 10 µM | Fluo-4 calcium fluorescence, agonist mode; hits give high values | 310,000 tested, 0.44% active;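 active means calcium response B-score plate-corrected fluorescence ratio at least 3 library SD, with starting fluorescence B-score inside 5 SD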
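times = overnight plating, then 30 min 37 °C plus 30 min room-temperature dye loading | assay system = stable human MrgX1 HEK293 cell line | input = fifteen thousand cells per well | signal = kinetic calcium dye fluorescence, Fluo-4 NW | dosing = compound delivered in addition one of three | read-out = B-scored fluorescence response ratio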
MrgX1 antagonist: antagonists of human MrgX1 receptor, primary screen, HEK293 cells, Fluo-4 calcium flux; Mas-related G-protein coupled receptor member X1 (Homo sapiens), Q96LB2; BAM8-22 antagonism; hits give low values; B-score at 10 µM; 310,000 tested, 1.3% active; AID 588676, 2011;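 active means calcium-response B-score plate-corrected more than 3 library SD below zero, starting fluorescence within 5 deviations, no agonist response on first addition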;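 further: peak minus trough fluorescence over baseline after final BAM8-22 challenge near maximal dose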
RGS4 inh: RGS4 inhibitors, primary screen, cell-based, HEK293 M3R inducible RGS4, calcium flux | AID 463165, 2010 | 310,000 tested, 0.45% active | Fluo-4 calcium flux; hits give high values; triggered by carbachol at its EC20 | B-score at 10 µM;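 active means B-score, a plate-corrected calcium signal, over three deviations above library mean, with baseline fluorescence within five deviations of library mean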;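 further: RGS4 expression induced by doxycycline in cells with stable M3 receptor; B-score is computed from the integrated fluorescence ratio over baseline after carbachol; higher B-score means a larger calcium signal and so more RGS4 inhibition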
Target sequence (P49798 whole entry, looked up): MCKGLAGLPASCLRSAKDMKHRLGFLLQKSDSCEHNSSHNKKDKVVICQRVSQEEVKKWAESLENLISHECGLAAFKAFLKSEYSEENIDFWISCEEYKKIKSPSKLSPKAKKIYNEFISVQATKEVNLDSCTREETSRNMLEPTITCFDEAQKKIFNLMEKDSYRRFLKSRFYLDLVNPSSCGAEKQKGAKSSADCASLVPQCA
RGS4 block valid: enhanced carbachol calcium response, M3R/RGS4 cells, RGS4 inhibitor project, cell-based, validation screen, HEK293 M3R/RGS4, calcium flux. calcium response, % at 10 µM. shares compounds with RGS4 inh. carbachol calcium Fluo-4 fluorescence; carbachol added at its EC20; 0 = buffer wells, 100 = carbachol control. AID 492999, 2010. 1,700 tested, 65% active;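 active means duplicate-averaged calcium response above the buffer-only control mean plus 5 SD of those controls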;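 further: integrated fluorescence ratio F max minus min over baseline F0; higher response in RGS4-induced cells means RGS4 inhibition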
RGS4 uninduced: carbachol calcium response in non-induced M3R cells, confirmation, counter-screen for RGS4 inhibitor project, cell-based, HEK293 M3R; AID 493000, 2010; shares compounds with RGS4 inh; 1,900 tested, 20% active; carbachol calcium Fluo-4; submaximal (EC20) carbachol stimulus; buffer wells 0%, carbachol control wells 100%; activity (percent), % at 10 µM; call rule not given here;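 further: RGS4 induction absent so cells express M3R without RGS4; higher means more calcium signal and flags a non-specific hit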
RGS4 inh ctr2: second counter-screen for RGS4 inhibitors: non-induced cells without carbachol; shares compounds with RGS4 inh; HEK293 M3R/RGS4 non-induced, Fluo-4 calcium, no carbachol; normalised: buffer wells 0%, carbachol wells 100%; 1,900 tested, 22% active; calcium response (agonist-mode artifact), % at 10 µM;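 active means duplicate-averaged calcium rise in uninduced cells above buffer wells' mean plus 5 SD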
Each line names hits and unclear results; the compound was inactive in the other large screens (follow-up assays come after a bar, where shown).

Oc1c(C=Nc2ccccc2Cl)[nH]c2ccccc12	none
COc1ccc(/C=C/C(=O)c2ccc3c(c2)OCCO3)cc1[N+](=O)[O-]	RGS4 inh 8.1 | RGS4 block valid 6.0% | RGS4 uninduced inactive | RGS4 inh ctr2 inactive
Cc1ccc(C2CC(c3ccccc3OC(F)F)Nc3ncnn32)cc1 (stereo unspecified)	none | RGS4 uninduced inactive | RGS4 inh ctr2 inactive
CC(=O)c1c(C)oc2c1cc(NS(=O)(=O)c1ccc(C(=O)O)cc1)c1ccccc12	none | RGS4 uninduced inactive | RGS4 inh ctr2 inactive
COC(=O)c1c(C)cc(O)c(C=O)c1O	RGS4 inh 5.2 | RGS4 block valid 26% | RGS4 uninduced inactive | RGS4 inh ctr2 inactive
COc1ccc(C2=Nn3c(nnc3-c3ccccn3)SC2)cc1OC	none
O=C(CNC(=O)c1ccc(S(=O)(=O)N2CCCC2)cc1)N/N=C/c1ccc(Cl)cc1Cl	none
Cc1ccc(-c2csc(NC(=O)C3=COCCO3)n2)cc1	none | RGS4 block valid inactive | RGS4 uninduced inactive | RGS4 inh ctr2 inactive
CC1CCN(c2nc(-c3ccco3)c3c(c2C#N)CC(C)(C)OC3)CC1	none | RGS4 block valid inactive | RGS4 uninduced inactive | RGS4 inh ctr2 15%
Cc1ccc(Nc2c(-c3ccc(C)o3)nc3cnccn23)cc1	none | RGS4 block valid inactive | RGS4 uninduced inactive | RGS4 inh ctr2 inactive
CC(=O)C1=C(O)C(=O)N(c2cc(C(C)(C)C)on2)C1c1ccc(Br)cc1 (stereo unspecified)	RGS4 inh 7.8 | RGS4 block valid 44% | RGS4 uninduced 30% | RGS4 inh ctr2 inactive
O=C(Oc1ccc(Cl)c2cccnc12)c1cccc([N+](=O)[O-])c1	RGS4 inh 4.7 | RGS4 block valid 25% | RGS4 uninduced inactive | RGS4 inh ctr2 inactive
O=C(NC(C(=O)N/N=C/c1c2ccccc2cc2ccccc12)c1n[nH]c(=O)c2ccccc12)c1ccccc1 (stereo unspecified)	none | RGS4 block valid inactive | RGS4 uninduced inactive | RGS4 inh ctr2 128%
O=Cc1s/c(=N\S(=O)(=O)c2ccccc2)n(CCCCl)c1Cl	RGS4 inh 5.36 (no result: MrgX1 allo act, MrgX1 ag, MrgX1 antagonist) | RGS4 block valid 9.0% | RGS4 uninduced inactive | RGS4 inh ctr2 19.5%
Cc1ccc(N=c2oc3cc(O)ccc3cc2C(N)=O)cc1	none | RGS4 uninduced inactive | RGS4 inh ctr2 inactive
O=C(OCn1ncc(Br)c(Br)c1=O)c1ccc(F)cc1	RGS4 inh 13 | RGS4 block valid 24% | RGS4 uninduced inactive | RGS4 inh ctr2 inactive
CC(C)N(C(=S)Nc1cccc(S(=O)(=O)N(C)C)c1)c1ccccc1	none
Nc1nc(Cl)nc2c1ncn2[C@@H]1O[C@H](CO)[C@@H](O)[C@H]1O	RGS4 inh 9.8 | RGS4 block valid 47% | RGS4 uninduced 78% | RGS4 inh ctr2 inactive
COc1cc(C2(c3ccc(O)c(OC)c3)C(=O)N(C)c3ccc(Br)cc32)ccc1O	RGS4 inh 5.7 | RGS4 block valid 12% | RGS4 uninduced inactive | RGS4 inh ctr2 inactive
CCOc1ccc(NC(=O)COC(=O)Cc2ccc(S(=O)(=O)N3CCOCC3)s2)cc1	none
Cc1ccc(Nc2nc(N)nc(CSc3nc4ccccc4s3)n2)cc1	RGS4 inh 5.07 | RGS4 block valid 8.0% | RGS4 uninduced inactive | RGS4 inh ctr2 inactive
Cc1ccc(SC(CC(=O)c2ccc(F)cc2)C(=O)O)cc1 (stereo unspecified)	none | RGS4 uninduced inactive | RGS4 inh ctr2 inactive
CCOc1ccccc1NC(=O)c1cccc(NC(=O)CC(c2ccccc2)c2ccccc2)c1	RGS4 inh 11 | RGS4 block valid 30% | RGS4 uninduced 36% | RGS4 inh ctr2 16%
Cc1cc(C)c2nc(NNC(=O)c3ccc(S(=O)(=O)N4CC(C)CC(C)C4)cc3)sc2c1 (stereo unspecified)	none | RGS4 uninduced inactive | RGS4 inh ctr2 inactive
CC(=O)c1ccc(N2CCN(C(=O)[C@H](C)NC(=O)c3ccccc3Cl)CC2)cc1	none
Cc1cccc(C)c1N(CC(O)Cn1c2ccccc2c2ccccc21)S(C)(=O)=O (stereo unspecified)	RGS4 inh 7.22 | RGS4 block valid 19.0% | RGS4 uninduced inactive | RGS4 inh ctr2 inactive
CCC(Sc1ccc(C(=O)O)cc1)C(=O)O (stereo unspecified)	none
COc1ccc(C(C[N+](=O)[O-])c2c(C)[nH]n(-c3ccccc3)c2=O)cc1 (stereo unspecified)	MrgX1 ag 40, RGS4 inh 28 | RGS4 block valid 54% | RGS4 uninduced 84% | RGS4 inh ctr2 21%
CC(C)(C)NC(=O)COC(=O)c1ccc2c(c1)C(=O)N(Cc1ccco1)C2=O	none
Cc1ccc(Cn2nnc3c(=O)[nH]c(C4CCN(C(=O)Cc5cccs5)CC4)nc32)cc1	none | RGS4 uninduced inactive | RGS4 inh ctr2 inactive
COc1cc(C(=O)NNC2=CC(=O)CC(C)(C)C2)cc(OC)c1OC	none
COc1ccc(-c2csc(NC(C)c3nc4cc(Cl)c(N5CCCCC5)cc4n3CCOCCO)n2)cc1 (stereo unspecified)	none | RGS4 block valid inactive | RGS4 uninduced inactive | RGS4 inh ctr2 inactive
O=[N+]([O-])c1cc(Cl)c2cccnc2c1O	none | RGS4 uninduced inactive | RGS4 inh ctr2 134%
CCOC(=O)c1c(-c2ccccc2)csc1NC(=O)CSc1nc(C)cc(C)n1	none | RGS4 block valid inactive | RGS4 uninduced inactive | RGS4 inh ctr2 inactive
COc1ccccc1N(CC1CO1)S(=O)(=O)c1ccc(C)cc1 (stereo unspecified)	none
Cc1nonc1C(=O)N/N=C/c1cccc(O)c1	none
CCCNC(=O)c1nc(C)n(-c2ccc([N+](=O)[O-])cc2)n1	none
Cc1cccc(Nc2nc(N3CCCC3)nc(N3CCCC3)n2)c1	none | RGS4 block valid inactive | RGS4 uninduced inactive | RGS4 inh ctr2 inactive
COc1ccc(CCNC(=O)/C=C/c2ccc3ccccc3n2)cc1OC	RGS4 inh 13 | RGS4 block valid 34% | RGS4 uninduced 32% | RGS4 inh ctr2 inactive
CCOC(=O)c1c(NC(=O)CC)sc(C(=O)NC2CCCC2)c1C	none
